STAT3 activator = IL-6 driven STAT3 reporter potentiators, primary screen, U3A cells, luciferase, luminescence, MLSCN library. IL-6 STAT3-luciferase reporter; 100% = signal with IL-6 EC80 alone. activation (% of control), % at 5.6 µM. hit rate 0.91% among 190,000;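 active = activation above the screen-wide mean of compound activation plus 3 SD, cut at about 130% in these data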
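Material: human U3A cells carrying STAT3-luciferase construct. Measured by: reporter luminescence signal. Timing: compound 1 h, then IL-6 6 h at 37 °C.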
STAT1 blocker = STAT1 signaling inhibitors, primary screen, cell-based, HTS, luciferase reporter; NIH 3T3 STAT1-luciferase reporter, IFN-gamma, luminescence; inhibition, % at 5.5 µM; hit rate 0.35% among 200,000; AID 920, 2007;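 active = inhibition above a set limit, the mean inhibition across all tested compounds plus 3 SD, cut at about 34% in these data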
HSV replic up = enhancers of HSV replication in host cells, fold increase, host cell viability. HSV replication augmentation in cells. hit rate 0.005% among 220,000. AID 1956, 2009. maximum fold increase; in the data active = maximum fold increase above about 1.5; inconclusive = no clear call, values can overlap the other calls; tested in PC3 cells
STAT1 activator = STAT1 signaling activators, primary screen, cell-based, HTS, luciferase reporter | hit rate 2.6% among 200,000 | activation (% of control), % at 5.5 µM | NIH 3T3 STAT1-luciferase reporter, IFN-gamma, luminescence; 100% = IFN-gamma alone, no compound;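 active = activation above the screen-wide mean activation plus 3 SD, cut at about 130% in these data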
STAT3 inh = IL-6 driven STAT3 reporter inhibitors, primary screen, U3A cells, luciferase, luminescence, MLSCN library | IL-6 STAT3-luciferase reporter; host cell line lacks STAT1 | inhibition, % at 5.5 µM | hit rate 0.89% among 190,000 | AID 862, 2007;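 active = inhibition above the mean inhibition across all screened compounds plus 3 SD, cut at about 44% in these data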
KCC2 mod = KCC2 cotransporter modulators, thallium flux, primary screen, cell-based, HEK293 KCC2, FluoZin-2 fluorescence, MLSMR; KCC2 cells, thallium flux FluoZin-2 fluorescence; B-score of Tl+ flux slope (higher = more flux/activation; lower = inhibition) at 10 µM; hit rate 2.2% among 190,000;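 active = thallium flux slope and its plate-corrected score both differing from the plate sample mean at a set confidence after two filtering rounds, in either direction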;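 also: slope of fluorescence scaled to starting intensity during 10 to 20 s after thallium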
Target sequence (Q9H2X9 whole entry, looked up): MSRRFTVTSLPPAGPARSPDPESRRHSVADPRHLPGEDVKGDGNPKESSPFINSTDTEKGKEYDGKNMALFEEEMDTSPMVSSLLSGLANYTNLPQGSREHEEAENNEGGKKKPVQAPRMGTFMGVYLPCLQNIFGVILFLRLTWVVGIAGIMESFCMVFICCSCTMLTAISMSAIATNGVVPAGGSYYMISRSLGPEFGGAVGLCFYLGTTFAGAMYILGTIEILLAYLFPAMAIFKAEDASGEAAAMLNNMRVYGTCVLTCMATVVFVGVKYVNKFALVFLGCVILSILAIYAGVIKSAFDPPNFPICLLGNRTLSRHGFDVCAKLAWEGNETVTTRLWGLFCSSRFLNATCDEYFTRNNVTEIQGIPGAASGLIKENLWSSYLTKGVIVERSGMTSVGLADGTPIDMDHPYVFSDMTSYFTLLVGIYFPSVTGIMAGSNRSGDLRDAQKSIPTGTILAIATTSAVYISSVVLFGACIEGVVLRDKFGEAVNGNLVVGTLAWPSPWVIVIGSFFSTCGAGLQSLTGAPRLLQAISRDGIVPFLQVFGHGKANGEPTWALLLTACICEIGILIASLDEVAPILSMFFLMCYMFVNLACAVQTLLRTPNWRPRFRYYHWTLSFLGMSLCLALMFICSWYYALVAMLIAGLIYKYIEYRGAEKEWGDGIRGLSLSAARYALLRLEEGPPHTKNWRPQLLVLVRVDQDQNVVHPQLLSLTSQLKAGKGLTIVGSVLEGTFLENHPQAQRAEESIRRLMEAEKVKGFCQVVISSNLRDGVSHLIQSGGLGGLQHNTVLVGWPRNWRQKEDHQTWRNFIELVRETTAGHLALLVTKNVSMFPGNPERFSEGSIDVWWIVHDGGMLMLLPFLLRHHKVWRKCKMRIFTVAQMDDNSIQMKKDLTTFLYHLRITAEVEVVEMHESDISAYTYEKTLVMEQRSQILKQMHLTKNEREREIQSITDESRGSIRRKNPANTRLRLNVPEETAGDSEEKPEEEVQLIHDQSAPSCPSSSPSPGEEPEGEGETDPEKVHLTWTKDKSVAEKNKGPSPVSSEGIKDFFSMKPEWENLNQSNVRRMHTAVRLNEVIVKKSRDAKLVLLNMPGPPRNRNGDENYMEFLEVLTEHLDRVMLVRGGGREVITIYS
STAT1 activ conf = STAT1 signaling activators, confirmation, cell-based, HTS, luciferase reporter | activation (% of control), % at 5.7 µM | NIH 3T3 STAT1-luciferase reporter, IFN-gamma potentiation, luminescence; 100% = IFN-gamma EC80 alone, no compound | shares compounds with STAT1 activator | hit rate 97% among 1,200;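 active = activation above a set limit carried over from the earlier primary STAT1 screen, cut at about 140% in these data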
NFkB act = NF-kB reporter activators, TNF-alpha stimulated, counter-screen for STAT1 activator project, cell-based, HEK293T, luciferase luminescence; shares compounds with STAT1 activator; 100% = TNF-alpha with vehicle only; activation (% of control), % at 5.7 µM; hit rate 43% among 1,200; AID 1306, 2008;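 active = activation above the mean of solvent-only control wells plus 3 SD, set per campaign, cut at about 130% in these data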;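 also: TNF-alpha given at a submaximal dose yielding about 80% of full reporter signal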
STAT3 act STAT1c = STAT3 reporter activation by STAT1 hits, confirmation, counter-screen for STAT1 activator project, U3A cells, luciferase, luminescence. shares compounds with STAT1 activator. IL-6; cells lack STAT1; 100 = IL-6 alone, no compound effect. activation (% of control), % at 5.7 µM. hit rate 46% among 1,200;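 active = activation above the solvent-only control well mean plus 3 SD, set per plate batch, cut at about 110% in these data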;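 also: higher means more STAT3 reporter activation so hits are non-selective activators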
KCC2 sec1 = KCC2 modulators in sodium-free buffer, confirmation, cell-based, HEK293 KCC2, thallium flux, secondary assay | normalised thallium flux (F/F0 slope) at 10 µM | shares compounds with KCC2 mod | hit rate 15% among 3,700 | FluoZin2 fluorescence; active compounds read high | AID 1713, 2009;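 active = thallium flux slope above the same plate's solvent-only control mean plus 3 SD; inconclusive = the two replicate wells disagree; inactive = no significant difference from solvent-only control wells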
KCC2 bumet counter = thallium flux persisting under bumetanide in KCC2 cells, confirmation, counter-screen for KCC2 modulator project, cell-based, HEK293 KCC2, FluoZin2, secondary assay 3 | shares compounds with KCC2 mod | HEK293-KCC2 + bumetanide/ouabain; active compounds read high | normalized thallium flux at 10 µM | hit rate 49% among 3,700;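 active = thallium entry rate above the same plate's blocked-transporter control wells by more than 3 SD; inconclusive = the two repeat wells disagree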;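 also: raw slope of fluorescence over initial fluorescence between 10 and 20 s after thallium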
KCC2 sec2 = KCC2 modulators without ouabain present, confirmation, cell-based, HEK293 KCC2, thallium flux, FluoZin2, secondary assay 2. AID 1715, 2009. thallium flux FluoZin2 fluorescence; actives lie on both sides; F/F0 rise rate, 10–20 s post-thallium. hit rate 23% among 3,700. shares compounds with KCC2 mod. normalized thallium flux at 10 µM;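 active = thallium flux slope more than 3 SD above or below the plate's solvent-only control mean, mostly below; inconclusive = the two repeat wells disagreed; inactive = no significant shift from solvent-only controls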
HEK counter1 = thallium flux modulation in parental HEK cells, confirmation, counter-screen for KCC2 modulator project, cell-based, counterscreen 1. shares compounds with KCC2 mod. HEK293 parental cells, thallium flux FluoZin2, ouabain; baseline-ratio fluorescence slope, 10–20 s after thallium. thallium flux rate (normalised fluorescence) at 10 µM. hit rate 46% among 3,700. AID 1716, 2009;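 active = thallium flux rate significantly above the same plate's solvent-only control wells, beyond their mean plus 3 SD; inconclusive = the two replicate wells gave conflicting results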
KCC2 retest ouab = KCC2 inhibitors and activators, ouabain retest, confirmation, HEK-KCC2 cells | hit rate 48% among 3,700 | raw Tl+ flux slope (below DMSO = inhibition, above = activation) at 10 µM | AID 1717, 2009 | shares compounds with KCC2 mod | HEK293-KCC2, thallium flux FluoZin2 fluorescence; bidirectional: low = inhibitor, high = activator;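 active = thallium flux slope beyond 3 SD from same-plate DMSO control mean in most replicates, usually higher, sometimes lower; inconclusive = repeat tests gave conflicting results; inactive = no significant difference from controls in most replicates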;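 also: slope of initial-normalized fluorescence between seconds 10 and 20 after thallium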
HEK293 Tl flux2 = native HEK Tl+ uptake effects, second counter-screen – HEK cells, counterscreen 2, counter-screen for KCC2 modulator project, confirmation; thallium flux slope at 10 µM; shares compounds with KCC2 mod; HEK293 parental, thallium flux FluoZin-2 fluorescence slope; AID 1718, 2009; hit rate 33% among 3,700;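 active = thallium flux slope above the same plate's solvent-control mean plus 3 SD in both duplicate wells; inconclusive = duplicate wells that disagreed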;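 also: run without ouabain in cells lacking the KCC2 cotransporter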
Numbers stand for hits; – = inactive; ? = inconclusive; · = not tested or not shown. This is a sample that favours compounds with a hit; in the whole collection about 5.5% have one here.

SMILES | STAT3 activator | STAT1 blocker | HSV replic up | STAT1 activator | STAT3 inh | KCC2 mod | STAT1 activ conf | NFkB act | STAT3 act STAT1c | KCC2 sec1 | KCC2 bumet counter | KCC2 sec2 | HEK counter1 | KCC2 retest ouab | HEK293 Tl flux2
COc1ccc(C(=O)N/N=C(\c2ccccc2)c2ccccn2)cc1 | – | – | – | – | – | – | · | · | · | · | · | · | · | · | ·
CCc1cc2c(SCc3nc4sc(C(C)=O)c(C)c4c(=O)[nH]3)ncnc2s1 | · | · | – | · | · | 43 | · | · | · | ? | 0.0555 | 0.0523 | 0.0432 | 0.0529 | 0.0404
Cc1cc(C)c(C#N)c(N2CCN(Cc3ccccc3)CC2)n1 | – | – | – | – | – | -3.7 | · | · | · | – | – | ? | – | – | –
COCCCn1c(=S)[nH]c2sc3c(c2c1=O)CCCS3 | – | – | – | – | – | 53 | · | · | · | 0.033 | 0.093 | 0.049 | 0.068 | 0.077 | 0.029
CCN(CC)S(=O)(=O)c1cccc(NC(=O)c2ccc(-n3nc(C)cc3C)cc2)c1 | – | – | – | – | – | – | · | · | · | · | · | · | · | · | ·
Cc1cccc(NC(=S)N=Nc2c(O)[nH]c3ccccc23)c1 | – | – | – | – | – | 17.1 | · | · | · | ? | 0.0322 | – | 0.0146 | 0.0457 | ?
COc1ccc(-n2c(C)cc(C(=O)CSc3nnc(-c4ccoc4C)n3C)c2C)cc1 | – | – | – | – | – | · | · | · | · | – | – | – | ? | – | –
Cc1ccc(N=C2SC(C(=O)NCCc3ccccc3)CC(=O)N2C)cc1C (stereo unspecified) | – | – | – | – | – | – | · | · | · | · | · | · | · | · | ·

Screens from PubChem BioAssay.
